This is an account of results in ChEMBL document CHEMBL3272077, “11,12-Secoprostaglandins. 2. N-acyl-N-alkyl-7-aminoheptanoic acids” (1977).

The species named for experiment [1] is Mus musculus. Kind of experiment: Stimulation of prostanoid receptor-mediated cAMP accumulation in Charles River CD-1 mouse ovary at 100 ug/ml after 30 mins relative to control. In kind it is tissue-based. The following applies: Female gonad. An outline of the steps:
(§1)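 Mouse ovaries incubated 1 h at 37 °C with shaking to build an intracellular ATP-14C pool. Then 0.2 ml 0.05 M theophylline in 0.15 M NaCl and test compound in Me2SO were added, followed by 30 min at 37 °C. Stopped with 10% trichloroacetic acid and homogenized. cAMP-14C was isolated from the supernatant ending with paper chromatography. Result is fold increase, treated over untreated ovaries.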
(Changes in cAMP serve as a functional read-out for many G protein-coupled receptors.)

The species entered for experiment [2] is Mus musculus. Kind of experiment: Stimulation of prostanoid receptor-mediated cAMP accumulation in Charles River CD-1 mouse ovary at 10 ug/ml after 30 mins relative to control. In kind it is tissue-based. As to conditions: Female gonad. An outline of the steps: as §1
The species named for experiment [3] is Mus musculus. Kind of experiment: Stimulation of prostanoid receptor-mediated cAMP accumulation in Charles River CD-1 mouse ovary at 25 ug/ml after 30 mins relative to control. As to conditions: Female gonad. In kind it is tissue-based. An outline of the steps: as §1
For experiment [4], the species on record is Mus musculus. Kind of experiment: Stimulation of prostanoid receptor-mediated cAMP accumulation in Charles River CD-1 mouse ovary at 1 ug/ml after 30 mins relative to control. The format is tissue-based. As to conditions: Female gonad. In short, it runs like this: as §1
In experiment [5] the test system is Canis familiaris. Kind of experiment: Increase in renal blood flow in anesthetized dog at 0.25 mg/kg/min infused into thoracic aorta (reference value: 188 ml/min). The format is functional, Canis lupus familiaris.
Experiment [6] is filed under the species Mus musculus. Kind of experiment: Stimulation of prostanoid receptor-mediated cAMP accumulation in Charles River CD-1 mouse ovary at 0.1 ug/ml after 30 mins relative to control. The format is tissue-based. The following applies: Female gonad. An outline of the steps: as §1
For experiment [7], the species on record is Mus musculus. Kind of experiment: Stimulation of prostanoid receptor-mediated cAMP accumulation in Charles River CD-1 mouse ovary at 0.05 ug/ml after 30 mins relative to control. The format is tissue-based. The following applies: Female gonad. An outline of the steps: as §1

SMILES strings stand for the structures.

With `C=CC(=O)N(CCCCCCCCC)CCCCCCC(=O)O`, the fold change (FC) in experiment [1] came to 11; in experiment [2], 2; in experiment [3] it was 7.
The corresponding values for `CCCCCC(O)/C=C/CN(CCCCCCC(=O)O)C(N)=O` (stereo not drawn) are 26, 14 and 19.
Take `CCCCCC(O)CCCN(CCCCCCC(=O)[O-])C(N)=O.[Na+]` (stereo not drawn): the fold change (FC) in experiment [4] stood at 2; in experiment [1], 40; in experiment [2], 23; in experiment [3] it was 43. For the same molecule, the Activity in experiment [5] is 258 mL/min.
With `CCCCCC(O)CCCN(CCCCCCC(=O)O)C(C)=O` (stereo not drawn), the fold change (FC) in experiment [1] worked out at 17; in experiment [2], 10; in experiment [3], 17.
As for `CCCCC[C@H](O)/C=C/[C@H]1[C@H](O)CC(=O)[C@@H]1CCCCCCC(=O)O`, the fold change (FC) amounted to 54 in experiment [4], 25 in experiment [6] and 29 in experiment [7].
With `CCCCCCCCC(C)N(CCCCCCC(=O)O)C(N)=O` (stereo not drawn), the figures for the fold change (FC) in experiment [1], in experiment [2] and in experiment [3] were 17, 9 and 16, respectively.
Regarding `CCCCCC(O)CCCN(C#N)CCCCCCC(=O)O` (stereo not drawn), the fold change (FC) in experiment [1] was found to be 31; in experiment [2], 4; in experiment [3], 18.
`CCCCCCCCC(C)N(CCCCCCC(=O)O)C(C)=O` (stereo not drawn): the fold change (FC) in experiment [1] amounted to 4; in experiment [3] it was 3.
For `CCCCCCCCC(c1ccccc1)N(CCCCCCC(=O)O)C(C)=O` (stereo not drawn), in that order: 1 and 1.
As for `CCCCCC(O)CCCC(CCCCCCC(=O)O)C(C)=O` (stereo not drawn), the fold change (FC) in experiment [4] was determined as 2; in experiment [1], 23; in experiment [2], 11; in experiment [3] it was 14.
With `CCCCCC(C)(O)CCCN(CCCCCCC(=O)O)C(N)=O` (stereo not drawn), the figures for the fold change (FC) in experiment [1], in experiment [2] and in experiment [3] were 22, 3 and 8, respectively.
The corresponding values for `CCCCCC(O)CCCN(CCCCCCC(=O)O)C(N)=S` (stereo not drawn) are 26, 4 and 16.
Turning to `CCCCC[C@H](O)CC[C@H]1CCC(=O)[C@@H]1CCCCCCC(=O)O`, the fold change (FC) in experiment [4] turned out to be 10; in experiment [2], 25; in experiment [3], 26.
With `CCCCCCCCCN(CCCCCCC(=O)O)C(N)=O`, the values for the fold change (FC) in experiment [1], in experiment [2] and in experiment [3] were 25, 15 and 16, respectively.
